The list is not random: actives were taken first. Their share in the collection is about 3.9%.
TAAR1 agonist = human TAAR1 agonism | 360,000 compounds, 0.99% hits | CHO RD-HGA16 TAAR1, Fluo-8 calcium fluorescence; vehicle wells 0%, saturating PEA agonist 100% | Q96RJ0 | activation, % at 3 µM;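 active = activation above the mean activation of all test compounds in the run plus 3 SD, cut at about 38% in these data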
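System: CHO-derived RD-HGA16 cells with stable Gα16 and human TAAR1. Times: 17-24 h plating, Fluo-8 75 min 37 °C, 30 min RT. Measured by: calcium-sensitive Fluo-8 signal, excitation 470-495, emission 515-575 nm. Read-out basis: % activation relative to PEA EC100 response. Control set: DMSO and PEA EC100. Repeats: no replicates (n 1).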
TMEM16A act = activators or potentiators of mouse TMEM16A chloride channel | HEK293 TMEM16A/YFP-H148Q/I152L, iodide quench fluorescence; active compounds read low | B-score at 10 µM | 340,000 compounds, 0.3% hits | AID 623877;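 active = fluorescence-ratio B-score plate-corrected deviation score at least 3 library SD below zero, with starting fluorescence score within 5 deviations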;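 also: channel opened by trigger with iodide after compound preincubation; score built on the fluorescence ratio of max minus min over baseline; more negative score means more quench and so TMEM16A activation or potentiation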
Target sequence (Q8BHY3 whole entry, looked up): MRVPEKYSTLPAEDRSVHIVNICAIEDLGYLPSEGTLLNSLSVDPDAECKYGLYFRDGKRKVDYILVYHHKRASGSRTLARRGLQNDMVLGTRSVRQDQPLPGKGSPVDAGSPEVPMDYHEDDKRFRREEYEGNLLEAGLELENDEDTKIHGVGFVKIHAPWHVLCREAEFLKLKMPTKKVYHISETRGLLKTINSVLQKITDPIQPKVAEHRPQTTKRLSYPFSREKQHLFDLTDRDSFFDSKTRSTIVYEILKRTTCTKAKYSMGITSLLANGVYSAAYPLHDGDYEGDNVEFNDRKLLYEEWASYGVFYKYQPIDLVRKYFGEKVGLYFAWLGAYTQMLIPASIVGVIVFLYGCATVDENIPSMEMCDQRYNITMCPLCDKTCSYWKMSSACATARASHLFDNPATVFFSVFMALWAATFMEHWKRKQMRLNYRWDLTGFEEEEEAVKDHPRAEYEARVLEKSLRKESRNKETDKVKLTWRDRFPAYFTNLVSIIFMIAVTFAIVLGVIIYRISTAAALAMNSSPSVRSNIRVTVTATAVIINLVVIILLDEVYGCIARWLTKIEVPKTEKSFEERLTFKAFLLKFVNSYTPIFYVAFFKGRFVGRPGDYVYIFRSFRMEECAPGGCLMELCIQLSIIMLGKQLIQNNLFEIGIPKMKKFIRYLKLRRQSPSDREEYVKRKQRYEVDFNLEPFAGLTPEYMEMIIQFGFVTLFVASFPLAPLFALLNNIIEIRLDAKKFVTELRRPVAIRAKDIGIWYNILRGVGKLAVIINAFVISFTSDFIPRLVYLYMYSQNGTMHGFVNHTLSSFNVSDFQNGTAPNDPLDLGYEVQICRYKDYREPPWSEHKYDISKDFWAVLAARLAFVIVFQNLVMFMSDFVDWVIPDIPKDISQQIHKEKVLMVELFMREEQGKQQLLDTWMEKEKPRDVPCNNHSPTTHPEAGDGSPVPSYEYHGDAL
CRFR2-BP antag = antagonists of CRF-binding protein/CRF-R2 receptor complex; HEK293 CRF-R2/CRF-BP, CRF-induced calcium fluorescence; inhibition, % at 11.8 µM; 350,000 compounds, 0.59% hits; AID 588475;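 active = inhibition of the ligand-induced calcium signal above about 50% at the single tested concentration, limit read from the data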
TAAR1 antag = antagonists of human TAAR1; Q96RJ0; CHO RD-HGA16 TAAR1, Fluo-8 calcium fluorescence, antagonist; inhibition, % at 3 µM; 360,000 compounds, 1.5% hits;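 active = inhibition above a per-plate cutoff, the mean inhibition of test compounds on that plate plus 3 SD, cut at about 49% in these data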;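 also: 0% = DMSO plus EC80 beta-PEA response and 100% = DMSO alone without agonist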
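System: CHO RD-HGA16 cells bearing hTAAR1. Reagent: EC80 β-phenethylamine stimulus. Schedule: seeding 17-24 h prior, 75-min 37 °C, 30-min RT dye loading. Signal: Fluo-8 intracellular calcium dye fluorescence, real-time kinetic reads. Read-out: % inhibition from peak post-agonist over basal fluorescence ratio. Benchmarks: vehicle wells and EC80 agonist wells. Replicates: n of 1.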
CRFBP-R2 agonist = agonists of human CRF-binding protein/CRF-R2 receptor complex | HEK293 CRF-R2/CRF-BP, calcium dye fluorescence (FLIPR); percent of saturating CRF peptide response | 350,000 compounds, 0.46% hits | activation, % at 13.2 µM | AID 588473;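 active = activation of at least 50%, plus an integration ratio under a set limit after plate pattern correction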;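 also: plate controls were neutral control wells without compound for no effect and CRF at EC100 for full effect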
ANO1 block = blocks the mouse calcium-activated chloride channel TMEM16A. HEK293 TMEM16A/YFP iodide influx fluorescence, ionomycin. 310,000 compounds, 1.2% hits. normalized B-score (activity score, 25-100; higher = stronger inhibition) at 10 µM. Q8BHY3;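 active = ratio plate-corrected score three or more library SD toward inhibition, starting fluorescence score within five deviations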;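 also: score derived from kinetic fluorescence span divided by baseline fluorescence per well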
TMEM16A reconf = TMEM16A (mouse) chloride channel inhibition, re-confirmation; shares compounds with ANO1 block; HEK293 TMEM16A/YFP-H148Q, iodide quench fluorescence; ionomycin added to raise cell calcium; inhibition, % at 10 µM; 2,300 compounds, 39% hits; AID 652189;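 active = mean duplicate percent inhibition, scaled so buffer wells are 0 and the reference blocker 100, over three buffer SD above buffer mean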
HEK293 Ca mobil = alters calcium mobilization in TMEM16A HEK293 cells, counter-screen; shares compounds with ANO1 block; TMEM16A/YFP HEK293, Fluo4 calcium mobilization; calcium response (% of ionomycin), % at 10 µM; 2,300 compounds, 2% hits; AID 652231;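 active = duplicate-averaged calcium signal over 20% of the ionomycin maximum, relative to buffer baseline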;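 also: each well's signal is peak minus trough fluorescence divided by its pre-addition baseline; 0% = buffer wells and 100% = ionomycin wells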
Parental YFP cnt = parental YFP-HEK293 iodide quench counter-screen activity | AID 652233 | YFP ratio F(max-min)/F0 at 10 µM | ionomycin | shares compounds with ANO1 block | 2,300 tested, under 10 active;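 active = yellow fluorescent protein signal ratio exceeding the buffer control mean by over 5 SD of those controls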;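 also: ratio is mean of duplicate wells from kinetic YFP trace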
ClC-1 inh = blocks the rat ClC-1 voltage-dependent chloride channel; AID 652236; shares compounds with ANO1 block; CHO ClC-1-YFP, iodide influx fluorescence quench; iodide control reads 0, buffer control 100; 2,300 tested, under 10 active; ratio percent, % at 10 µM;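 active = duplicate-mean ratio percent above the mean of iodide-only control wells, which defines zero, plus 5 of their SD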;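 also: higher percent means stronger block of ClC-1 iodide influx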
Active calls of the source: *; i = inactive; / = no result given.

SMILES	TAAR1 agonist	TMEM16A act	CRFR2-BP antag	TAAR1 antag	CRFBP-R2 agonist	ANO1 block	TMEM16A reconf	HEK293 Ca mobil	Parental YFP cnt	ClC-1 inh
O=C(NCC1CCCO1)c1ccc2[nH]c3c(c2c1)CCCC3 (stereo not given)	-1	i	-1	-23	-1	/	/	/	/	/
O=C(NCc1ccccn1)c1ccc(OC2CCN(Cc3ccccc3O)CC2)cc1	2	i	4	4	1	i	/	/	/	/
O=c1cc(NCc2ccccc2)[nH]c(=O)[nH]1	3	i	-9	6	-1	i	/	/	/	/
Cc1ccc(S(=O)(=O)Nc2ccccc2C(=O)Nc2nc(-c3ccc(F)cc3)cs2)cc1	4	i	77*	75*	22	25*	39%*	i	-1.2	-17
COc1cc(C(=O)NC(=S)Nc2ccc3ccccc3c2)cc(OC)c1OC	2	/	2	8	0	/	/	/	/	/
Cc1ccc(NC(=O)c2ccc3c(c2)OCCO3)cc1S(=O)(=O)Nc1cccc(Cl)c1	4	i	-21	28	2	100*	i	i	-1.3	-3
CN1CCCN(C(=O)c2cccc3ccccc23)CC1	2	i	9	-15	1	i	/	/	/	/
O=C(COC(=O)C1CCN(S(=O)(=O)c2cccs2)CC1)Nc1ccc(F)cc1Cl	7	i	7	33	1	/	/	/	/	/
COc1ccc(CNC(=O)c2ccc(N3CCCC3=O)cc2)cc1	2	i	4	-2	6	100*	i	i	-1.2	2
Cc1ccc(N2CC(C(=O)N3CCCCC3)CC2=O)cc1C (stereo not given)	1	i	-15	-8	-3	i	/	/	/	/
C=CCNC(=O)c1onc(CSc2ccc(C(C)C)cc2)c1C(=O)O	8	i	15	3	-1	25*	i	i	-1	-16
Cc1cc(OCCCCn2ccnc2)cc(C)c1Cl	7	i	-13	1	-3	i	/	/	/	/
CC(C)(C)N1CC23CCC(C[C@@H]2C1=O)O3 (stereo not given in full)	3	i	3	-14	1	i	/	/	/	/
Cc1nn(C)c(Cl)c1NC(=O)OCc1ccc(Cl)cc1Cl	13	i	52*	4	0	25*	i	i	-0.79	-16
COCCn1c(C(C)C)nc2sc3ccccc3c(=O)c2c1=O	/	i	5	/	0	i	/	/	/	/
O=C(NCc1nnnn1-c1ccc(Cl)cc1)c1ccc(Br)o1	2	i	-2	-17	1	i	/	/	/	/
C/C(=N/NC(=O)c1ccoc1C)c1cccc(NC(=O)C2CC2)c1	3	i	-2	-30	5	i	/	/	/	/
Cc1ccc(C(=O)N/N=C/c2cn(Cc3ccccc3)c3ccccc23)cn1	2	i	-2	-10	-1	25*	i	i	-1.2	-13
COc1ccc(CN(C)C(=O)/C=C/c2ccc(S(=O)(=O)N3CCCCCC3)cc2)cc1	15	i	-2	29	7	/	/	/	/	/
O=C(Oc1cccc(Nc2ncnc3ccccc23)c1)c1ccccc1Cl	14	i	19	74*	3	100*	18%*	i	-1.2	-12
O=C(Nc1ccccc1C(=O)NCCCN1CCOCC1)c1ccc(F)cc1	2	i	-10	-8	4	i	/	/	/	/
Cc1ccccc1NC(=S)NNC(=O)c1ccoc1C	4	i	1	-7	-1	100*	i	i	-0.9	-9
COC(/C(=N/O)c1ccc(Cl)cc1)c1ccccc1 (stereo not given)	8	i	17	33	1	100*	26%*	i	-1.3	-26
COc1ccc(Sc2nc(-c3ccccc3)ncc2C(=O)O)cc1	5	i	6	15	-6	i	/	/	/	/
Cc1ccc(NC(=O)c2ccc(C)cc2)cc1	3	i	-4	-7	0	i	/	/	/	/
SMILES	TAAR1 agonist	TMEM16A act	CRFR2-BP antag	TAAR1 antag	CRFBP-R2 agonist	ANO1 block	TMEM16A reconf	HEK293 Ca mobil	Parental YFP cnt	ClC-1 inh
COc1ccccc1C(=O)N(Cc1nc(-c2ccc(Cl)cc2)no1)C(C)C	0	i	38	7	0	100*	i	i	-0.92	-3
COC(=O)c1ccccc1CSc1nsc(/C=C/N(C)C)c1C#N	/	i	-22	/	2	25*	19%*	i	-0.76	4
CC(C)c1ccc(NC(=O)CSc2n[nH]c(=O)n2Cc2ccco2)cc1	-1	i	5	9	-1	25*	20%*	i	-1	-18
O=C(Nc1nnc(C2CC2)s1)c1ccc(Cl)c(S(=O)(=O)N2CCc3ccccc3C2)c1	10	i	-4	57*	1	100*	26%*	i	-1.1	-3
CC(C)CCN1C(=O)c2ccc(C(=O)N3CCCCC3)cc2C1=O	8	i	-3	3	-1	i	/	/	/	/
Cc1onc(-c2c(Cl)cccc2Cl)c1C(=O)NCc1ccco1	4	i	-3	-3	-2	i	/	/	/	/
CCN(CC)S(=O)(=O)c1ccc(C(=O)Nc2ccc(Cc3ccncc3)cc2)cc1	21	i	-16	56*	0	100*	28%*	i	-1.1	-21
CC(=Nc1cccc(C)c1)c1sc2ccccc2c1O	27	i	-51	12	8	i	i	i	-0.93	-10
COC(=O)c1ccc(-n2c(C)cc(C(=O)CSc3ccc(NC(C)=O)cc3)c2C)cc1	7	i	-14	28	2	25*	24%*	i	-1.1	-4
CC(C)(C)c1csc(NC(=O)c2ccccc2O)n1	8	i	23	32	21	25*	23%*	i	-0.95	-2
CCN(CC(=O)Nc1c(F)cccc1F)C(=O)C1CCN(S(=O)(=O)c2ccc(C)c(C)c2)CC1	1	i	3	9	-2	i	/	/	/	/
O=C(CSc1ccc2c(c1)OCCO2)N1CCN(c2ccccc2O)CC1	8	i	17	10	0	/	/	/	/	/
O=C(CCN1CCOCC1)Nc1ccccc1	17	i	1	-3	-1	100*	i	i	-1	-1
